Source: ChEMBL document CHEMBL1152875, “Synthesis and optimization of arylsulfonylpiperazines as a novel class of inhibitors of 11 beta-hydroxysteroid dehydrogenase type 1 (11 beta-HSD1)” (Bioorg Med Chem Lett, 2009)
Converted amounts (≈) assume the structure as drawn.

Key:
[1] = Metabolic stability in rat liver S9 fraction assessed as compound remaining after 60 mins; format: ADME, subcellular; details: read-out: Activity
[2] = Solubility at pH 5.0; format: physicochemical; details: buffer
[3] = Drug level in mesenteric fat tissue of cynomolgus monkey at 0.4 mg/kg, po after 2 hrs; format: ADME, organism-based, Macaca fascicularis, Adipose tissue; parameters: dose 0.4 mg/kg, route oral; details: read-out: Drug uptake
How it was run: (§1)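 Cynomolgus monkeys were given single oral doses of 0.4, 2 or 10 mg/kg in 1% methylcellulose plus 1% Tween 80 in sterile water, with 3 animals per dose group and a vehicle group of 4. Plasma and mesenteric fat were collected 2 h post-dose. Compound level in each matrix was measured by LC/MS/MS.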

[4] = Plasma concentration in cynomolgus monkey at 0.4 mg/kg, po after 2 hrs; format: ADME, organism-based, Macaca fascicularis; parameters: dose 0.4 mg/kg, route oral; how it was run: as §1
[5] = Drug level in mesenteric fat tissue of cynomolgus monkey at 10 mg/kg, po after 2 hrs; format: ADME, organism-based, Macaca fascicularis, Adipose tissue; parameters: dose 10 mg/kg, route oral; details: read-out: Drug uptake; how it was run: as §1
[6] = Plasma concentration in cynomolgus monkey at 2 mg/kg, po after 2 hrs; format: ADME, organism-based, Macaca fascicularis; parameters: dose 2 mg/kg, route oral; how it was run: as §1
[7] = Plasma concentration in cynomolgus monkey at 10 mg/kg, po after 2 hrs; format: ADME, organism-based, Macaca fascicularis; parameters: dose 10 mg/kg, route oral; how it was run: as §1
[8] = AUC in rat at 2 mg/kg, po; format: ADME, organism-based; parameters: dose 2 mg/kg, route oral; details: plasma
[9] = Drug level in mesenteric fat tissue of cynomolgus monkey at 2 mg/kg, po after 2 hrs; format: ADME, organism-based, Macaca fascicularis, Adipose tissue; parameters: dose 2 mg/kg, route oral; details: read-out: Drug uptake; how it was run: as §1
[10] = Oral bioavailability in rat; format: ADME, organism-based; details: in vivo
Cytochrome P450 3A4 = Cytochrome P450 3A4 (Homo sapiens, UniProt P08684)
[11] = molecular target: Voltage-gated inwardly rectifying potassium channel KCNH2 (Homo sapiens, UniProt Q12809)
[12] = Clearance in rat; format: ADME, organism-based; details: in vivo

Voltage-gated inwardly rectifying potassium channel KCNH2, sequence (Q12809 whole entry): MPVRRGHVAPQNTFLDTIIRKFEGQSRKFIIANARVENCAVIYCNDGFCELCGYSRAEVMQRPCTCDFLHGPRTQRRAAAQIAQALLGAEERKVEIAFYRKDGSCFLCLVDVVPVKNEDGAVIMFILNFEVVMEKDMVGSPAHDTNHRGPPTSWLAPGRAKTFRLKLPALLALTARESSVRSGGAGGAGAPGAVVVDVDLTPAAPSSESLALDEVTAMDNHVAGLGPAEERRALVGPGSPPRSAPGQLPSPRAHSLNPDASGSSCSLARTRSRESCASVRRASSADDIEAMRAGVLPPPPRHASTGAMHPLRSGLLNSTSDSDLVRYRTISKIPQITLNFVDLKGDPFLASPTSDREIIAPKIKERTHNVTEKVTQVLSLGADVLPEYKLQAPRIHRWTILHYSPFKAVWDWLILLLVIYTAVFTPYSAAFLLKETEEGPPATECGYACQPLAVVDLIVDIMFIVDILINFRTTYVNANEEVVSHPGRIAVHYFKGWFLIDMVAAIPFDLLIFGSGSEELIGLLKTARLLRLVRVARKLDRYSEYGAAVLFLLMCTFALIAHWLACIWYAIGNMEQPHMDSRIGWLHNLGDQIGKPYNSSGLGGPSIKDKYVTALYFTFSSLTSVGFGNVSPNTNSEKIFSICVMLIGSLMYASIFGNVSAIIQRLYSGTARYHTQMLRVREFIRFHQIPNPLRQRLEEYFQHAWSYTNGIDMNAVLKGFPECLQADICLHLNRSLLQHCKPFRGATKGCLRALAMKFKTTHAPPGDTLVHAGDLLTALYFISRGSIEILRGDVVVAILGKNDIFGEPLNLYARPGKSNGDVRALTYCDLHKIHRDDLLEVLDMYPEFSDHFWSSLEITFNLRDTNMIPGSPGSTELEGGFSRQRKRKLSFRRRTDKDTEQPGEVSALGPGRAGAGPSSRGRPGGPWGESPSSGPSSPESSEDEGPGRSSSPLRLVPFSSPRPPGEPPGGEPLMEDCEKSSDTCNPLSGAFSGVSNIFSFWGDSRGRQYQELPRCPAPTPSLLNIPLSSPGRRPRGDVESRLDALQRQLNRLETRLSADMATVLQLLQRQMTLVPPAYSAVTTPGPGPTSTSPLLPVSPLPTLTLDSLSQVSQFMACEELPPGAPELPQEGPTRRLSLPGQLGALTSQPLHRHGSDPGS
Cytochrome P450 3A4, sequence (P08684 whole entry): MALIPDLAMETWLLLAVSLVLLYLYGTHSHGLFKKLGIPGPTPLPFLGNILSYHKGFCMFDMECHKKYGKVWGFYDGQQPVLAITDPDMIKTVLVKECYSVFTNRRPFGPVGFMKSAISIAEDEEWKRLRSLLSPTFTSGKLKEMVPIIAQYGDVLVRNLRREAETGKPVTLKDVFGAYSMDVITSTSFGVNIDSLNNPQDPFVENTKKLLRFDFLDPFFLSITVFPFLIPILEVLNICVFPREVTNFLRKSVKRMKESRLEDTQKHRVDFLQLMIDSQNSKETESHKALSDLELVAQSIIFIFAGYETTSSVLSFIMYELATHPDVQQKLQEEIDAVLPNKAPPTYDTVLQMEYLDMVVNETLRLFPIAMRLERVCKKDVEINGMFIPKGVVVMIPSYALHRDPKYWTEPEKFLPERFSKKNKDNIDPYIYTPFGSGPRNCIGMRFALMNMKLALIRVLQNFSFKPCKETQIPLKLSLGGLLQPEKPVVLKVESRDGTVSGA

| Compound | remaining at 1 h [1] [%] | solubility [2] [µg/mL] | other results |
| --- | --- | --- | --- |
| C[C@@H]1CN(CCc2ccncc2)CCN1S(=O)(=O)c1ccc(C(C)(O)C(F)(F)F)cc1 (stereo not given in full) | 59 |  |  |
| C[C@@H]1CN(c2ccc([N+](=O)[O-])cc2)CCN1S(=O)(=O)c1ccc(C(C)(C)C)cc1 |  | 1.8 (≈ 4.31 µM) |  |
| C[C@@H]1CN(CCc2cccnc2)CCN1S(=O)(=O)c1ccc(C(C)(O)C(F)(F)F)cc1 (stereo not given in full) | 67 |  |  |
| C[C@@H]1CN(Cc2ccncc2)CCN1S(=O)(=O)c1ccc(C(C)(C)C)cc1 |  | 18.1 (≈ 46.7 µM) |  |
| C[C@@H]1CN(CC2(c3cccnc3)CC2)CCN1S(=O)(=O)c1ccc(C(C)(O)C(F)(F)F)cc1 (stereo not given in full) | 50 |  |  |
| C[C@@H]1CN(CC2(C(N)=O)CC2)CCN1S(=O)(=O)c1ccc([C@](C)(O)C(F)(F)F)cc1 |  |  | concentration at 2 h [3]: 105 nM; concentration at 2 h [4]: 29 nM; concentration at 2 h [5]: 40700 nM; concentration at 2 h [6]: 349 nM; concentration at 2 h [7]: 503 nM; AUC [8]: 638 ng·h/mL; concentration at 2 h [9]: 2780 nM |
| C[C@@H]1CN(CC2(c3ccncc3)CC2)CCN1S(=O)(=O)c1ccc(C(C)(O)C(F)(F)F)cc1 (stereo not given in full) | 80 |  | bioavailability [10]: 60%; IC50 (Cytochrome P450 3A4): 1700 nM; IC50 [11]: 440 nM; clearance [12]: 35 mL/min/kg |
| C[C@@H]1CN(CCCc2ccncc2)CCN1S(=O)(=O)c1ccc(C(C)(C)C)cc1 |  | 39 (≈ 93.8 µM) |  |
| C[C@@H]1CN(CC(F)(F)c2ccncc2)CCN1S(=O)(=O)c1ccc(C(C)(O)C(F)(F)F)cc1 (stereo not given in full) | 40 |  |  |
| CC(c1ccncc1)N1CCN(S(=O)(=O)c2ccc(C(C)(C)C)cc2)[C@H](C)C1 (stereo not given in full) |  | 20.8 (≈ 51.8 µM) |  |
| C[C@@H]1CN(CC2(c3ccncc3)CCCC2)CCN1S(=O)(=O)c1ccc(C(C)(O)C(F)(F)F)cc1 (stereo not given in full) | 43 |  |  |
| C[C@@H]1CN(CC2(c3ccncc3)CCC2)CCN1S(=O)(=O)c1ccc(C(C)(O)C(F)(F)F)cc1 (stereo not given in full) | 54 |  |  |
| C[C@@H]1CN(CC2(c3cccnc3)CCC2)CCN1S(=O)(=O)c1ccc(C(C)(O)C(F)(F)F)cc1 (stereo not given in full) | 61 |  |  |
| C[C@@H]1CN(CCc2ccccn2)CCN1S(=O)(=O)c1ccc(C(C)(O)C(F)(F)F)cc1 (stereo not given in full) | 28 |  |  |
| CC(C)(C)c1ccc(S(=O)(=O)N2CCN(c3ccc([N+](=O)[O-])cc3)CC2)cc1 |  | 0.5 (≈ 1.24 µM) | AUC [8]: 29.8 ng·h/mL |
| C[C@@H]1CN(Cc2ccnc3ccccc23)CCN1S(=O)(=O)c1ccc(C(C)(C)C)cc1 |  | 1 (≈ 2.29 µM) |  |
| C[C@@H]1CN(CC(F)(F)c2cccnc2)CCN1S(=O)(=O)c1ccc(C(C)(O)C(F)(F)F)cc1 (stereo not given in full) | 46 |  |  |
| C[C@@H]1CN(CC2(c3cccnc3)CCCC2)CCN1S(=O)(=O)c1ccc(C(C)(O)C(F)(F)F)cc1 (stereo not given in full) | 60 |  |  |
| C[C@@H]1CN(CCc2ccncc2)CCN1S(=O)(=O)c1ccc(C(C)(C)C)cc1 |  | 21.8 (≈ 54.3 µM) |  |
